In ChEMBL document CHEMBL1125641, “Syntheses and in vitro evaluation of water-soluble "cationic metalloporphyrin-ellipticine" molecules having a high affinity for DNA” (J Med Chem, 1991):

Experiments:
Nucleic Acid [1] = experiment: DNA affinity constant to poly[d(G-C)]; assay type: nucleic-acid assay; details: Bos taurus
In short: (§1)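 Ethidium bromide displacement at 25 °C in 0.01 M cacodylate pH 7.0 with 10 mM NaCl, using 1.26 μM EB and 1 μM polynucleotide (poly[d(A-T)] or poly[d(G-C)]). Bound-EB fluorescence was read across varying drug concentrations. The concentration displacing 50% of EB came from nonlinear-regression fitting, and Kapp was derived from it by the Baguley method.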

Nucleic Acid [2] = experiment: DNA affinity constant to poly[d(A-T)]; assay type: nucleic-acid assay; details: Bos taurus; in short: as §1
L1210 [3] = experiment: Concentration required to reduce 50% growth of L1210 cells in 48h; b=No inhibition at 7.5 uM; assay type: functional, cell-based, Mus musculus
In short: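 Murine leukaemia L1210 cells grown in vitro, with the metalloporphyrin derivatives dissolved in water. Growth was measured after 48 h against untreated controls. IC50 is the concentration that cuts the rate of cell multiplication by 50%. Values are the mean of two or three determinations, or of four independent experiments where a deviation is given.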

L1210 [4] = experiment: Concentration required to reduce 50% growth of L1210 cells in 48 hr; assay type: functional, cell-based, Mus musculus
In short: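 Murine leukemia L1210 cells grown in vitro with the derivatives, which were dissolved in water. Growth was scored after 48 h against untreated controls. IC50 is the concentration that cuts cell multiplication by 50%. Values are the mean of two or three determinations, or four independent experiments where a standard deviation is given.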

[5] = tested as the Zn salt or complex

In the case of CC(=O)[O-].CC(=O)[O-].CC(=O)[O-].CC(=O)[O-].COc1ccc2[nH]c3c(C)c4cc[n+](CCCCC(=O)Nc5ccc(-c6c7nc(c(-c8cc[n+](C)cc8)c8ccc([nH]8)c(-c8cc[n+](C)cc8)c8nc(c(-c9cc[n+](C)cc9)c9ccc6[nH]9)C=C8)C=C7)cc5)cc4c(C)c3c2c1.[Zn], the K app (Nucleic Acid [1]; [5]) is reported as 1.9e+08 M⁻¹, the K app (Nucleic Acid [2]; [5]) is reported as 2e+09 M⁻¹ and the IC50 (L1210 [3]) is reported as “No growth inhibition”.
COc1ccc2[nH]c3c(C)c4cc[n+](CCCCC(=O)O)cc4c(C)c3c2c1 was tested, and the IC50 (L1210 [4]; Mus musculus, L1210, 48 h) was > 23000 nM, the K app (Nucleic Acid [1]) was 4.9e+06 M⁻¹ and the K app (Nucleic Acid [2]) was 2.5e+06 M⁻¹.
BLEOMYCIN gave an IC50 (L1210 [4]; l1210) of 1700 nM.
